Compounds with a hit are over-represented: about 1.2% of the library has one in this group of screens.
TRPML3 ag – human TRPML3 channel agonists, primary screen, cell-based, HEK293 TRPML3-YFP, Fluo-8 calcium fluorescence, 3 µM | Mucolipin-3 (Homo sapiens), Q8TDD5 | 100% = the carbachol control signal | activation, % at 3 µM | actives 0.29% (n = 220,000);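 active = activation above its plate's cutoff, the mean activation of the plate's test wells plus 3 SD, cut at about 12% in these data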;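 note: 0% = DMSO only wells and 100% = carbachol wells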
Target sequence (Q8TDD5 whole entry, looked up): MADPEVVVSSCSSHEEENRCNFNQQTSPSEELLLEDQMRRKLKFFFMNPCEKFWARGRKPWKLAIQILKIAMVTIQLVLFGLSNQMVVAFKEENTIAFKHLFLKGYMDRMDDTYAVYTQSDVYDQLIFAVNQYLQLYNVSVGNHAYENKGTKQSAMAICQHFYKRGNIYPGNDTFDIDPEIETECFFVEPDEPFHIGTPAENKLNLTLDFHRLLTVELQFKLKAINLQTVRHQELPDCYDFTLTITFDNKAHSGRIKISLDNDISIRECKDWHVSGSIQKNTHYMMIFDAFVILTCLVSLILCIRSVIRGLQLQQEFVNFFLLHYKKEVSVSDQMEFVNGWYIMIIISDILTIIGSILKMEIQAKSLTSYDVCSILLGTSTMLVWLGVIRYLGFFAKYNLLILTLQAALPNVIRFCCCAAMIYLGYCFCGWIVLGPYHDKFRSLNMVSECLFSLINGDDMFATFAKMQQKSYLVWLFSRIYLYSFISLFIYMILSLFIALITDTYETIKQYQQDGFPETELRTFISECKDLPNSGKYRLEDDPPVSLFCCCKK
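Test system: HEK293 cells stably carrying human TRPML3-YFP; Doses: single dose, 3 µM final nominal compound, 0.3% DMSO final; Schedule: dye loading 1 h 37 °C then 30 min ambient, 125 s read; Technique: Fluo-8 calcium fluorescence; Benchmarks: high control carbachol 87 µM, low control DMSO.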
CRFBP-R2 agonist – agonists of CRF-BP/CRF-R2 complex, primary screen, cell-based, HEK293, calcium dye fluorescence, uHTS; calcium dye fluorescence (FLIPR); percent of saturating CRF peptide response; activation, % at 13.2 µM; actives 0.46% (n = 350,000); CRF-binding protein / CRF receptor 2 complex (human);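 active = activation of at least 50%, plus an integration ratio under a set limit after plate pattern correction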;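 note: plate controls were neutral control wells without compound for no effect and CRF at EC100 for full effect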
CRFR2-BP antag – antagonists of CRF-BP/CRF-R2 complex, primary screen, cell-based, HEK293, calcium dye fluorescence, uHTS; inhibition, % at 11.8 µM; actives 0.59% (n = 350,000); CRF-induced calcium fluorescence;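 active = inhibition of the ligand-induced calcium signal above about 50% at the single tested concentration, limit read from the data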
zfTRPN1 agonist – zebrafish TRPN1 channel agonists, primary screen, cell-based, HEK293, calcium fluorescence; transient receptor potential cation channel N1 (TRPN1/NompC), Danio rerio; HEK293 zebrafish TRPN1-YFP, Fluo-8 calcium fluorescence; 100% = response to 87 µM carbachol; activation, % at 3 µM; actives 0.18% (n = 220,000);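 active = activation above its plate's cutoff, the mean activation of test wells on that plate plus 3 SD, cut at about 19% in these data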;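 note: 0% = DMSO alone and 100% = 87 µM carbachol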
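System: zebrafish TRPN1-YFP in HEK293 cells / Dosing: 3 µM single point / Timing: dye loading 1 h at 37 °C, then 30 min room temperature / Signal: Fluo-8 calcium fluorescence, excitation 470-495 nm, emission 515-575 nm / Read-out basis: percent activation from peak over basal fluorescence ratio, control-normalized / Control set: high carbachol 87 µM, low DMSO alone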
Numbers without * were called inactive; · = no result shown.

SMILES	TRPML3 ag	CRFBP-R2 agonist	CRFR2-BP antag	zfTRPN1 agonist
N#C/C(=C/c1ccc(N2CCOCC2)o1)c1nc2ccccc2[nH]1	1	128*	-99	2
O=c1[nH]c2ccccc2nc1/C=C/c1ccc(O)cc1	3	104*	-152	4
C[C@H](NC(=O)[C@@H]1Cc2ccccc2CN1)C(=O)NC1CCCCC1	·	0	93*	·
CCNC(=S)N(CCc1c(C)[nH]c2ccc(C)cc12)Cc1cc(OC)c(OC)c(OC)c1	0	-3	-3	-1
CC(=O)NC(CC(C)C)C(=O)NC(CO)C(=O)NC(CCC(=O)O)C(=O)NC(C)C(=O)NC(CC(C)C)C(N)=O (stereo not given)	·	1	17	·
COc1ccc2ccccc2c1C(O)c1nccn1C (stereo not given)	1	104*	-107	-1
CCC(C)NC(=O)CN1C(=O)CSc2ccc(S(=O)(=O)N3CCCC3)cc21 (stereo not given)	·	0	0	·
O=C(CSc1nnc(C2COc3ccccc3O2)o1)NC1CCCCC1 (stereo not given)	0	-2	54*	0
CCOc1nc(C)ccc1-c1noc(CC)n1	1	-3	13	-1
COc1ccc(NS(=O)(=O)c2ccc(N3CCOCC3)c(NC(=O)C(C)C)c2)cc1	2	2	100*	2
CCCN1C(=O)/C(=C/c2c(NCCCOC(C)C)nc3c(C)cccn3c2=O)SC1=S	1	191*	-233	3
COc1cc2c(cc1OC)C(c1c(Cl)cccc1Cl)NC(=O)C2 (stereo not given)	·	52*	0	·
Cc1sc2nc(CN3CCOCC3)nc(NS(=O)(=O)c3ccc4c(c3)OCCO4)c2c1C	1	-1	6	-2
CCCN(CCC)S(=O)(=O)c1ccc(C(=O)OCCN2C(=O)c3cccc4c(N5CCOCC5)ccc(c34)C2=O)cc1	1	114*	-106	1
Fc1ccc(Oc2ccnc(Cl)n2)c(Cl)c1	·	-1	53*	·
O=C(NC(=S)Nc1c(Cl)ccc2nsnc12)c1ccccc1F	·	-2	58*	·
Nc1nonc1-n1nnc(C(=O)N/N=C/c2cccc(F)c2)c1CN1CCCC1	·	-2	5	·
CCOc1ccccc1NC(=O)COC(=O)C1COc2ccccc2O1 (stereo not given)	·	0	95*	·
CN1CCc2c(sc(/N=C/c3cccs3)c2C(N)=O)C1	1	60*	-9	3
O=C(CN1C(=O)NC2(CCCC2)C1=O)c1ccc(Cl)s1	·	-2	54*	·
Cc1cccc(C(=O)NC(=S)NNC(=O)c2ccc(Cl)cc2)c1	44*	213*	-148	102*
N#CC1=C(N)Oc2cc(O)c(Cl)cc2C1c1ccccc1F (stereo not given)	·	192*	-195	·
Cc1cc(S(=O)(=O)Nc2ccc(C(=O)NCC(C)(C)N3CCOCC3)cc2)ccc1F	·	0	54*	·
CC(Oc1ccccc1)C(=O)NNC(=O)c1ccccn1 (stereo not given)	1	0	-8	2
CC(=O)c1cccc(NC(=S)NC(=O)Cc2ccccc2)c1	0	0	-20	1
SMILES	TRPML3 ag	CRFBP-R2 agonist	CRFR2-BP antag	zfTRPN1 agonist
Cc1nnc(NC(=O)c2sc3nc(-c4cccs4)cc(C(F)(F)F)c3c2N)s1	3	213*	-243	7
Cc1cc(C(C#N)c2ccc(Cl)cc2)c(Cl)cc1NC(=O)c1cc(I)cc(I)c1O (stereo not given)	·	32	58*	·
Cc1ccc(-c2csc3nnc(SCC(=O)N4CCN(Cc5ccccc5)CC4)n23)cc1	-1	-5	66*	2
CCN(NC(=O)C(O)(c1ccccc1)c1ccccc1)C(=O)c1ccccc1	1	1	2	0
CCOC(=O)Cn1c(=O)oc2cc(S(=O)(=O)NC(C)(C)CC)ccc21	0	0	89*	2
O=C(Cc1ccccc1)N/N=C/c1ccc(-c2ccc([N+](=O)[O-])cc2)o1	1	11	-37	3
CC(C)(C)N1C(=O)[C@H]2[C@@H](c3ccc(Br)cc3)N3C(=O)N(c4cccc(F)c4)C(=O)[C@@]3(Cc3ccccc3)[C@H]2C1=O	·	6	-6	·
O=[N+]([O-])c1ccc(/C=N/N/C(=N/c2ccccn2)c2ccccn2)cc1	0	2	6	0
CCOC(=O)C1C(=O)C=C(/C=C/c2ccc(N(C)C)cc2)CC1c1ccccc1 (stereo not given)	5	292*	-264	5
Cc1nn(Cc2ccccc2Cl)c(C)c1NC(=O)c1nc2ncccn2n1	0	2	58*	0
O=C(NNC(=S)Nc1ccc(Cl)cc1)c1ccccc1OC(F)F	3	51*	-52	4
COc1ccc(C(=O)Nc2cc(C(C)=O)c(/C=C/N(C)C)oc2=O)cc1	1	155*	-178	2
Cc1ccnc(NC(=O)Cn2cc([N+](=O)[O-])cn2)c1	0	0	7	0
Cc1noc(/C=C/Nc2ccc(F)cc2F)c1[N+](=O)[O-]	1	3	-7	0
COc1ccccc1Nc1nc(NCC(C)C)nc(N)c1[N+](=O)[O-]	1	-1	-30	-1
Cc1ccc(OCCNc2ccc(S(=O)(=O)N3CCCC3)cn2)cc1	·	0	-3	·
CC1CCCC(NC(=O)CCN2C(=O)COc3ccccc32)C1C (stereo not given)	·	1	-9	·
CC1=CC2=NC(=O)/C(=C\c3cc(C)n(-c4cccc(Cl)c4)c3C)C(=N)N2O1	1	-1	-21	0
Cc1cccc(OCC(=O)NC(=S)NNC(=O)c2ccncc2)c1	·	-2	-17	·
COC(=O)c1ccc(Cn2nnc3c(=O)[nH]c(C4CCN(S(=O)(=O)c5cc(C)ccc5C)CC4)nc32)cc1	·	0	7	·
O=C(CCCOc1ccc(Cl)cc1)Nc1cccc(C(=O)O)c1	1	-2	84*	0
O=C(O)C12C3CCC(O3)C1(C(=O)O)C1CCC2O1 (stereo not given)	·	1	6	·
Nc1cc(OC(=O)c2ccco2)nn1S(=O)(=O)c1ccc(F)cc1	0	-1	58*	-1
O=C(Nc1ccc(Cl)c(Cl)c1)OCc1cnc(Cl)s1	0	2	-12	1
COc1cccc(C2CC(c3cccs3)=NN2C(=O)c2ccco2)c1O (stereo not given)	·	-1	67*	·
SMILES	TRPML3 ag	CRFBP-R2 agonist	CRFR2-BP antag	zfTRPN1 agonist
S=C(Nc1ccc(Cl)cc1)NN1CCOCC1	0	-2	15	2
COc1ccc2[nH]c3c(c2c1)CCN1C(=O)C(CC(=O)NC/C=C(\C)CCC=C(C)C)C[C@H](C(=O)N2CCCCC2)[C@@]31C (stereo not given in full)	·	1	30	·
COc1ccc(/C=C2/CC/C(=C\c3ccc(OC)c(OC)c3OC)C2=O)c(OC)c1OC	0	52*	-88	2
COC(CNC(=O)c1ccc2c3c(onc13)-c1ccccc1C2=O)OC	18*	41	-8	27*
O=C(CCC(=O)c1cccs1)NCc1ccc(Cl)cc1	-1	0	-4	-2
Cc1cc(OCC(=O)C(C)(C)C)c2c(C)c(C)c(=O)oc2c1	-2	-1	109*	-1
CCOC(=O)c1cc(S(=O)(=O)Nc2cccc(OC)c2)cn1C	·	-1	10	·
COc1ccc(C(c2nnnn2Cc2ccccc2)N2CCN(c3nc4ccccc4s3)CC2)cc1 (stereo not given)	1	0	-12	1
